Laboratory results reported in ChEMBL document CHEMBL1128260, “3-deaza- and 7-deaza-5'-noraristeromycin and their antiviral properties” (1995).
≈ marks a conversion by molar mass, not a printed value.

Experiments:
Format in all cases: functional
CCRF-CEM [1] = assay: The minimum inhibitory concentration required to reduce HIV-1(IIIB) virus induced cytopathicity by 50% was measured on CEM cells; conditions: Homo sapiens
In short: (§1)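 CEM cells at 250,000-300,000 cells/mL were infected with HIV-1 (IIIB) or HIV-2 (ROD) at 100 CCID50/mL. The infected suspension was added to serial compound dilutions and incubated 4 days at 37 °C. Cultures were then examined for syncytium (giant cell) formation, and the 50% inhibitory concentration was recorded.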

CCRF-CEM [2] = assay: The minimum inhibitory concentration required to reduce HIV-2(ROD) virus induced cytopathicity by 50% was measured on CEM cells; conditions: Homo sapiens; in short: as §1
E6SM [3] = assay: Tested for concentration required to cause a microscopically detectable alteration of E6SM cell morphology; conditions: Homo sapiens; read-out: MIC50
In short: (§2)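 Confluent E6SM, HeLa, Vero or MDCK cell cultures exposed to varying test-compound concentrations and examined microscopically. The value is the concentration causing a microscopically detectable alteration of normal cell morphology.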

E6SM [4] = assay: The minimum inhibitory concentration required to reduce HSV-1(KOS) virus induced cytopathicity by 50% was measured on E6SM cells; conditions: Homo sapiens
In short: (§3)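 Confluent cell monolayers in microtiter trays were inoculated with 100 CCID50 of virus and allowed 1 h adsorption, then residual virus was removed. Cultures were incubated with varying compound concentrations (400, 200, 100, ... µg/mL). Cytopathicity was scored once it was complete in the untreated infected controls. The value is the concentration reducing virus-induced cytopathicity by 50%.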

E6SM [5] = assay: The minimum inhibitory concentration required to reduce HSV-2(G) virus induced cytopathicity by 50% was measured on E6SM cells; conditions: Homo sapiens; in short: as §3
E6SM [6] = assay: The minimum inhibitory concentration required to reduce TK HSV-1 (B2006) virus induced cytopathicity by 50% in E6SM cells; conditions: Homo sapiens; in short: as §3
E6SM [7] = assay: The minimum inhibitory concentration required to reduce Vaccinia virus induced cytopathicity by 50% in E6SM cells; conditions: Homo sapiens; in short: as §3
E6SM [8] = assay: The minimum inhibitory concentration required to reduce Vesicular Stomatitis Virus induced cytopathicity by 50% in E6SM cells; conditions: Homo sapiens; in short: as §3
HEL [9] = assay: Tested for the concentration required to cause a microscopically detectable alteration of HEL cell morphology; conditions: Homo sapiens; read-out: MIC50
HEL [10] = assay: The minimum inhibitory concentration required to reduce CMV(AD-169) virus induced cytopathicity by 50% was measured on HEL cells; conditions: Homo sapiens; in short: as §3
HEL [11] = assay: The minimum inhibitory concentration required to reduce CMV(Davis) virus induced cytopathicity by 50% was measured on HEL cells; conditions: Homo sapiens; in short: as §3
HEL [12] = assay: The minimum inhibitory concentration required to reduce TK-VZV(YS-R) virus induced cytopathicity by 50% was measured on HEL cells; conditions: Homo sapiens; in short: as §3
HEL [13] = assay: The minimum inhibitory concentration required to reduce VZV(Oka) virus induced cytopathicity by 50% was measured on HEL cells; conditions: Homo sapiens; in short: as §3
HEL [14] = assay: The minimum inhibitory concentration required to reduce VZV(YS) virus induced cytopathicity by 50% was measured on HEL cells; conditions: Homo sapiens; in short: as §3
HeLa [15] = assay: The minimum inhibitory concentration required to reduce Coxsackie B4 virus induced cytopathicity by 50% in HeLa cells.; conditions: Homo sapiens; in short: as §3
HeLa [16] = assay: The minimum inhibitory concentration required to reduce Polio-1 virus induced cytopathicity by 50% in HeLa cells; conditions: Homo sapiens; in short: as §3
[17] = tested on: Respiratory syncytial virus; assay: The minimum inhibitory concentration required to reduce RSV(Long) virus induced cytopathicity by 50% in HeLa cells; conditions: human respiratory syncytial virus; in short: as §3
HeLa [18] = assay: The minimum inhibitory concentration required to reduce Vesicular Stomatitis Virus induced cytopathicity by 50% in HeLa cells; conditions: Homo sapiens; in short: as §3
MDCK [19] = assay: The minimum inhibitory concentration required to reduce Influenza A virus induced cytopathicity by 50% was measured on MDCK cells; conditions: Canis lupus familiaris; in short: as §3
MDCK [20] = assay: The minimum inhibitory concentration required to reduce Influenza B virus induced cytopathicity by 50% was measured on MDCK cells; conditions: Canis lupus familiaris; in short: as §3
MDCK [21] = assay: Tested for the concentration required to cause a microscopically detectable alteration of MCDK cell morphology; conditions: Canis lupus familiaris; read-out: MIC50; in short: as §2
Vero [22] = assay: The minimum inhibitory concentration required to reduce Arenavirus (Junin) induced cytopathicity by 50% was measured on Vero cells; conditions: Chlorocebus sabaeus; in short: as §3
Vero [23] = assay: The minimum inhibitory concentration required to reduce Arenavirus (Tacaribe) induced cytopathicity by 50% was measured on Vero cells; conditions: Chlorocebus sabaeus; in short: as §3
Vero [24] = assay: The minimum inhibitory concentration required to reduce Parainfluenza virus type 3(ATCC VR-93) induced cytopathicity by 50% in Vero cells; conditions: Chlorocebus sabaeus; in short: as §3
Vero [25] = assay: The minimum inhibitory concentration required to reduce Reo-1 virus (ATCC VR-230) induced cytopathicity by 50% was measured in Vero cells; conditions: Chlorocebus sabaeus; in short: as §3
Vero [26] = assay: The minimum inhibitory concentration required to reduce forest virus (ATCC VR-67) induced cytopathicity by 50% in Vero cells; conditions: Chlorocebus sabaeus; in short: as §3
Vero [27] = assay: The minimum inhibitory concentration required to reduce Sindbis virus ([…]) induced cytopathicity by 50% in Vero cells; conditions: Chlorocebus sabaeus; in short: as §3
Vero [28] = assay: Tested for concentration required to cause a microscopically detectable alteration of Vero cell morphology; conditions: Chlorocebus sabaeus; read-out: MIC50; in short: as §2
CCRF-CEM [29] = assay: Tested for concentration required to cause a microscopically detectable alteration of CEM cell morphology; conditions: Homo sapiens
E6SM [30] = assay: The minimum inhibitory concentration required to reduce TK-HSV-1(VMW 1837) virus induced cytopathicity by 50% in E6SM cells; conditions: Homo sapiens; in short: as §3
HEL [31] = assay: The minimum inhibitory concentration required to reduce TK-VZV(07-1) virus induced cytopathicity by 50% was measured on HEL cells; conditions: Homo sapiens; in short: as §3
HeLa [32] = assay: Tested for concentration required to cause a microscopically detectable alteration of HeLa cell morphology; conditions: Homo sapiens; read-out: MIC50; in short: as §2

| SMILES | minimum cytotoxic concentration (microscopic alteration of cell morphology) (E6SM [3]) | MIC50 (E6SM [4]) | MIC50 (E6SM [5]) | MIC50 (E6SM [7]) | MIC50 (E6SM [8]) | Minimum cytotoxic concentration (MCC) (HEL [9]) | MIC50 (HEL [10]) | MIC50 (HEL [11]) | MIC50 (HEL [13]) | MIC50 (HEL [14]) | MIC50 (HeLa [15]) | MIC50 (HeLa [16]) | MIC50 [17] | MIC50 (HeLa [18]) | MIC50 (MDCK [19]) | MIC50 (MDCK [20]) | Minimum cytotoxic concentration (MDCK [21]) | MIC50 (Vero [22]) | MIC50 (Vero [23]) | MIC50 (Vero [24]) | further results |
| --- | --- | --- | --- | --- | --- | --- | --- | --- | --- | --- | --- | --- | --- | --- | --- | --- | --- | --- | --- | --- | --- |
| Nc1nccc2c1ncn2C1CC(O)C(O)C1O (single isomer, unassigned; (-)) | > 400 µg/mL | > 400 µg/mL | > 400 µg/mL | 0.4 µg/mL (≈ 1.6 µM) | 0.7 µg/mL (≈ 2.8 µM) | > 200 µg/mL | > 40 µg/mL | > 40 µg/mL | > 40 µg/mL | > 40 µg/mL | > 400 µg/mL | > 400 µg/mL | > 150 µg/mL | 2 µg/mL (≈ 7.99 µM) | 150 µg/mL (≈ 599 µM) | > 200 µg/mL | > 200 µg/mL | > 40 µg/mL | > 40 µg/mL | 1 µg/mL (≈ 4 µM) | MIC50 (CCRF-CEM [1]): > 20 µg/mL; MIC50 (CCRF-CEM [2]): > 20 µg/mL; MIC50 (E6SM [6]): 300 µg/mL (≈ 1200 µM); MIC50 (HEL [12]): > 40 µg/mL; MIC50 (Vero [25]): 7 µg/mL (≈ 28 µM); MIC50 (Vero [26]): > 200 µg/mL; MIC50 (Vero [27]): > 200 µg/mL; Minimum cytotoxic concentration (Vero [28]): > 200 µg/mL; MIC50 (CCRF-CEM [29]): 27 µg/mL (≈ 108 µM); MIC50 (E6SM [30]): 300 µg/mL (≈ 1200 µM); MIC50 (HEL [31]): > 30 µg/mL; Minimum cytotoxic concentration (HeLa [32]): > 400 µg/mL |
| Nc1ncnc2c1ncn2[C@@H]1C[C@H](O)[C@@H](O)[C@H]1O [NORARISTEROMYCIN] | > 400 µg/mL | > 400 µg/mL | > 400 µg/mL | 0.04 µg/mL (≈ 0.159 µM) | 0.1 µg/mL (≈ 0.398 µM) | 50 µg/mL | 0.01 µg/mL (≈ 0.0398 µM) | 0.03 µg/mL (≈ 0.119 µM) | > 50 µg/mL | > 50 µg/mL | > 400 µg/mL | > 400 µg/mL | > 200 µg/mL | 0.2 µg/mL (≈ 0.796 µM) | > 100 µg/mL | > 100 µg/mL | > 400 µg/mL | 6 µg/mL (≈ 23.9 µM) | 8 µg/mL (≈ 31.8 µM) | 0.07 µg/mL (≈ 0.279 µM) | MIC50 (CCRF-CEM [1]): > 0.16 µg/mL; MIC50 (CCRF-CEM [2]): > 0.16 µg/mL; MIC50 (Vero [25]): 0.7 µg/mL (≈ 2.79 µM); MIC50 (Vero [26]): > 400 µg/mL; MIC50 (Vero [27]): > 400 µg/mL; Minimum cytotoxic concentration (Vero [28]): > 400 µg/mL; MIC50 (CCRF-CEM [29]): 0.4 µg/mL (≈ 1.59 µM); Minimum cytotoxic concentration (HeLa [32]): > 400 µg/mL |
| Nc1ncnc2c1ncn2[C@@H]1C=C(CO)[C@@H](O)[C@H]1O [NEOPLANOCIN A] | 100 µg/mL | 70 µg/mL (≈ 266 µM) | > 100 µg/mL | 0.2 µg/mL (≈ 0.76 µM) | 2 µg/mL (≈ 7.6 µM) | 20 µg/mL | 0.6 µg/mL (≈ 2.28 µM) | 0.4 µg/mL (≈ 1.52 µM) | 4 µg/mL (≈ 15.2 µM) | 5 µg/mL (≈ 19 µM) | > 40 µg/mL | > 40 µg/mL | > 1.2 µg/mL | 2 µg/mL (≈ 7.6 µM) | 0.3 µg/mL (≈ 1.14 µM) | > 4 µg/mL | 4 µg/mL | 1 µg/mL (≈ 3.8 µM) | 1 µg/mL (≈ 3.8 µM) | 0.2 µg/mL (≈ 0.76 µM) | MIC50 (E6SM [6]): 20 µg/mL (≈ 76 µM); MIC50 (HEL [12]): 3 µg/mL (≈ 11.4 µM); MIC50 (Vero [25]): 0.7 µg/mL (≈ 2.66 µM); MIC50 (Vero [26]): 7 µg/mL (≈ 26.6 µM); MIC50 (Vero [27]): 2 µg/mL (≈ 7.6 µM); Minimum cytotoxic concentration (Vero [28]): 40 µg/mL; MIC50 (E6SM [30]): 70 µg/mL (≈ 266 µM); MIC50 (HEL [31]): 4 µg/mL (≈ 15.2 µM); Minimum cytotoxic concentration (HeLa [32]): 1 µg/mL |
| Nc1ncnc2c1ccn2[C@H]1C[C@@H](O)[C@H](O)[C@@H]1O | > 400 µg/mL | 300 µg/mL (≈ 1200 µM) | > 400 µg/mL | 150 µg/mL (≈ 599 µM) | 70 µg/mL (≈ 280 µM) | > 200 µg/mL | > 40 µg/mL | > 40 µg/mL | > 40 µg/mL | > 40 µg/mL | > 400 µg/mL | > 400 µg/mL | 100 µg/mL (≈ 400 µM) | 300 µg/mL (≈ 1200 µM) | > 200 µg/mL | > 200 µg/mL | > 200 µg/mL | > 20 µg/mL | > 20 µg/mL | 100 µg/mL (≈ 400 µM) | MIC50 (CCRF-CEM [1]): > 500 µg/mL; MIC50 (CCRF-CEM [2]): > 500 µg/mL; MIC50 (E6SM [6]): 300 µg/mL (≈ 1200 µM); MIC50 (HEL [12]): > 40 µg/mL; MIC50 (Vero [25]): > 200 µg/mL; MIC50 (Vero [26]): > 200 µg/mL; MIC50 (Vero [27]): > 200 µg/mL; Minimum cytotoxic concentration (Vero [28]): > 400 µg/mL; MIC50 (CCRF-CEM [29]): > 500 µg/mL; MIC50 (E6SM [30]): 300 µg/mL (≈ 1200 µM); MIC50 (HEL [31]): > 40 µg/mL; Minimum cytotoxic concentration (HeLa [32]): > 400 µg/mL |
